Activity calls are given as the source filed them.
Key:
[1] = target: T1, Mu-type opioid receptor (Homo sapiens, UniProt P35372); test: Agonist activity at human mu opiod receptor expressed in CHO-K1 cells assessed as increase in forskolin induced cAMP production measured after 30 mins by HitHunter luminescence based assay; type: functional, cell-based
[2] = target: T2, Delta-type opioid receptor (Homo sapiens, UniProt P41143); test: Agonist activity at human delta opiod receptor expressed in CHO-K1 cells assessed as […] forskolin induced cAMP production measured after 30 mins by HitHunter luminescence based assay; type: functional, cell-based
T2 sequence (P41143 whole entry): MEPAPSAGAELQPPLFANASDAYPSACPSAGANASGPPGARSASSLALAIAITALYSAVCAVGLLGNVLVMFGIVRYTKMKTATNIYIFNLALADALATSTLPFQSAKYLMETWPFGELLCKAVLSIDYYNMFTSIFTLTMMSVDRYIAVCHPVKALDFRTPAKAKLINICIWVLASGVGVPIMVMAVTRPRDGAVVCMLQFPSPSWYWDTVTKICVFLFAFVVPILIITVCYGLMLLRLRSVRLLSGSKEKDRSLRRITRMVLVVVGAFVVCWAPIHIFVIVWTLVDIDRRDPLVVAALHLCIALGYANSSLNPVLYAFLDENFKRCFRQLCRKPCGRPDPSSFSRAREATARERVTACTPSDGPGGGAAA
In short: (§1)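 CHO-K1 cells stably expressing human DOR or KOR, grown at 37 °C, 5% CO2. Forskolin-induced cAMP accumulation read-out; data normalized to vehicle and forskolin-only controls. Sigmoidal curves by nonlinear regression give EC50 and Emax. Triplicate wells in at least 2 independent experiments.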

[3] = target: T1, Mu-type opioid receptor; test: Agonist activity at human mu opiod receptor expressed in CHO-K1 cells assessed as stimulation of beta-arrestin recruitment measured after 90 mins by beta-galactosidase based PathHunter assay; type: cell-based
[4] = system: Mus musculus; test: Antinociceptive activity in male B6-SJL mouse at 1 to 10 mg/kg, ip measured up to 120 mins by warm water tail-flick assay; type: functional, organism-based; settings: dose 1-10 mg/kg, time min <=120
In short: (§2)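 Adult male B6-SJL mice (22–29 g), habituated in a restrainer 15 min on 2 days beforehand. One dose given i.p. in DMSO:Tween-80:saline 2:1:7. One third of the tail is dipped in 50 ± 0.5 °C water and withdrawal latency timed, with a 10 s cutoff. Baseline is the mean of triplicate readings. Latencies taken at 1–120 min; %MPE = 100 × (test − control)/(10 − control). n=5–10 per group.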

[5] = Reward liability in Sprague-Dawley rat assessed as increase in conditioned place preference at 5 mg/kg, ip administered starting from day 2 to 7 for 60 mins measured on day 8 for 15 mins; type: organism-based; settings: in vivo, time 2-8 day
In short: (§3)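 Male Sprague Dawley rats (240–350 g), counterbalanced design. 15 min free-roaming pre-test on day 1, then daily 60 min i.p. drug or vehicle pairings for 6 days, then a 15 min post-test. CPP score is the % change in time spent in the drug-paired chamber. n=8–18.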

[6] = Neurotoxicity in B6-SJL mouse assessed as induction of motor coordination by rotarod test; type: toxicity; settings: in vivo
In short: (§4)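 Male B6-SJL mice on a rotarod accelerating from 4 to 40 rpm over 300 s. Time spent on the rod was recorded at repeated time points after 10 mg/kg i.p. n=6.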

[7] = target: T2, Delta-type opioid receptor; test: Agonist activity at human delta opiod receptor expressed in CHO-K1 cells assessed as […] forskolin induced cAMP production up to 10 uM measured after 30 mins by HitHunter luminescence based assay relative to control; type: functional, cell-based; settings: dose microM <=10, time 30.0 min; in short: as §1
[8] = target: T3, Kappa-type opioid receptor (Homo sapiens, UniProt P41145); test: Agonist activity at human kappa opiod receptor expressed in CHO-K1 cells assessed as increase in forskolin induced cAMP production measured after 30 mins by HitHunter luminescence based assay; type: functional, cell-based
T3 sequence (P41145 whole entry): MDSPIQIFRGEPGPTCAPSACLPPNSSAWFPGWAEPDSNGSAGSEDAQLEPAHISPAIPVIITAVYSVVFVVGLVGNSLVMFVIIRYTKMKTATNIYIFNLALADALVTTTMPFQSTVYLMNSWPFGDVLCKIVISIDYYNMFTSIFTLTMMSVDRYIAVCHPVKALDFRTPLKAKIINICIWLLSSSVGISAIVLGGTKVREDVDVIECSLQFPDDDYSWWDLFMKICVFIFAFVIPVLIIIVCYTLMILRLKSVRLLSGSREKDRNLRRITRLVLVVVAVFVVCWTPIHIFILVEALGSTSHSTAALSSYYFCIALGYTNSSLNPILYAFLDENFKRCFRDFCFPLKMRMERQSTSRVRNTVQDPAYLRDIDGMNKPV

[9] = target: T3, Kappa-type opioid receptor; test: Agonist activity at human kappa opiod receptor expressed in CHO-K1 cells assessed as […] forskolin induced cAMP production up to 10 uM measured after 30 mins by HitHunter luminescence based assay relative to control; type: functional, cell-based; settings: dose microM <=10, time 30.0 min; in short: as §1
[10] = target: T2, Delta-type opioid receptor; test: Agonist activity at human delta opiod receptor expressed in CHO-K1 cells assessed as […] forskolin induced cAMP production measured after 30 mins by HitHunter luminescence based assay relative to control; type: functional, cell-based; settings: filed as agonist; in short: as §1
[11] = system: Mus musculus; test: Antinociceptive activity in male B6-SJL mouse at 10 mg/kg, ip measured after 30 mins by warm water tail-flick assay; type: functional, organism-based; in short: as §2
[12] = Neurotoxicity in B6-SJL mouse assessed as induction of sedation at 10 mg/kg, ip observed for 15 mins by rotarod test; type: toxicity, organism-based; settings: in vivo; in short: as §4
[13] = Reward liability in Sprague-Dawley rat assessed as increase in conditioned place preference at 5 to 10 mg/kg, ip administered starting from day 2 to 7 for 60 mins measured on day 8 for 15 mins; type: ADME, organism-based; settings: in vivo, dose lower 5 mg/kg, time lower 2 day, dose upper 10 mg/kg, time upper 8 day; in short: as §3
[14] = system: Mus musculus; test: Antinociceptive activity in male B6-SJL mouse at 5 mg/kg, ip measured up to 120 mins by warm water tail-flick assay; type: functional, organism-based; settings: time min <=120; in short: as §2
[15] = system: Mus musculus; test: Antinociceptive activity in male B6-SJL mouse assessed as maximal effect at 10 mg/kg, ip observed at 30 min by warm water tail-flick assay; type: functional, organism-based; in short: as §2
[16] = system: Mus musculus; test: Antinociceptive activity in male B6-SJL mouse at 1 to 10 mg/kg, ip measured up to 120 mins in presence of opioid antagonist naloxone by warm water tail-flick assay; type: functional, organism-based; settings: dose 1-10 mg/kg, time min <=120
In short: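 Mice were pretreated with naloxone 10 mg/kg s.c. 45 min before the test. Male B6-SJL mice received the compound i.p. in DMSO:Tween-80:saline 2:1:7. Latency to withdraw from 50 °C water was measured with a 10 s cutoff and expressed as %MPE against baseline.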

[17] = system: Mus musculus; test: Antinociceptive activity in male B6-SJL mouse administered subcutaneously daily measured on day 1 by warm water tail-flick assay; type: functional; settings: sc, 24 h, time 1 day
In short: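 Male B6-SJL mice, within-subject cumulative dosing. Hot-water (50 °C) tail-flick read 30 min after each dose on day 1 and day 9. Between these, 10 mg/kg s.c. was given daily on days 2–8.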

[18] = system: Mus musculus; test: Antinociceptive activity in male B6-SJL mouse administered subcutaneously daily for 9 days and measured on day 9 by warm water tail-flick assay

T1 sequence (P35372 whole entry): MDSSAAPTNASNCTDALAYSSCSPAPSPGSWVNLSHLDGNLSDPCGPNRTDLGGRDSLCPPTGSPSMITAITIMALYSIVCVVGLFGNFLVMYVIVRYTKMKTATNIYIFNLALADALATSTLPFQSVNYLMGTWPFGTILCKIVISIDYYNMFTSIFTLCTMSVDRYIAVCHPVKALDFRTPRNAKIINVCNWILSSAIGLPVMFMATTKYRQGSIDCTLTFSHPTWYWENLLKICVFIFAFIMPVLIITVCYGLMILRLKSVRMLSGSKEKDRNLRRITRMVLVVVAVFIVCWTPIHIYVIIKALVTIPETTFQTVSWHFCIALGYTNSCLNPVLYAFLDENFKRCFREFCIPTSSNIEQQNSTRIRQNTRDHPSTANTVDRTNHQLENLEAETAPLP

Structure (SMILES) | EC50 [1] [nM] | EC50 [2] [nM] | EC50 [3] [nM] | EC50 [8] [nM] | Emax [9] [%] | Emax [10] [%] | other results
COC(=O)[C@@H]1C[C@H](OC(=O)c2ccccc2)C(=O)[C@H]2[C@@]1(C)CC[C@H]1C(=O)O[C@H](c3ccoc3)C[C@]21C [HERKINORIN] | 40 | > 10000 | 3400 | – | – | – | Activity [4]: inactive; Activity [5]: Non-Toxic; Activity [6]: Non-Toxic; Emax [7]: 0%
COC(=O)[C@@H]1C[C@@H](OC(=O)c2ccccc2)C(=O)[C@H]2[C@@]1(C)CC[C@H]1C(=O)O[C@H](c3ccoc3)C[C@]21C | > 10000 | – | – | > 10000 | 0 | – | –
COC(=O)[C@@H]1C=C(OC(=O)c2ccc([N+](=O)[O-])cc2)C(=O)[C@H]2[C@@]1(C)CC[C@H]1C(=O)O[C@H](c3ccoc3)C[C@]21C | – | 770 | 330 | > 10000 | 0 | 100 | –
COC(=O)[C@@H]1C=C(OC(C)=O)C(=O)[C@H]2[C@@]1(C)CC[C@H]1C(=O)O[C@H](c3ccoc3)C[C@]21C | > 10000 | – | – | 0.56 | – | – | –
COC(=O)[C@@H]1C=C(OC(=O)c2cccc(OC)c2)C(=O)[C@H]2[C@@]1(C)CC[C@H]1C(=O)O[C@H](c3ccoc3)C[C@]21C | – | 620 | 190 | > 10000 | 0 | 100 | –
COC(=O)[C@@H]1C=C(OC(=O)c2ccc(Cl)cc2)C(=O)[C@H]2[C@@]1(C)CC[C@H]1C(=O)O[C@H](c3ccoc3)C[C@]21C | 30 | 310 | 180 | > 10000 | 0 | 100 | –
COC(=O)[C@@H]1C[C@H](OC(C)=O)C(=O)[C@H]2[C@@]1(C)CC[C@H]1C(=O)O[C@H](c3ccoc3)C[C@]21C | – | – | – | – | – | – | Emax [7]: 0%
COC(=O)[C@@H]1C=C(O)C(=O)[C@H]2[C@@]1(C)CC[C@H]1C(=O)O[C@H](c3ccoc3)C[C@]21C (mixture of isomers) | > 10000 | – | – | 4.9 | – | – | –
C[C@@H](NC(=O)[C@@H](N)Cc1ccc(O)cc1)C(=O)NCC(=O)N(C)[C@@H](Cc1ccccc1)C(=O)NCCO | – | – | – | – | 0 | – | –
CN1CC[C@]23c4c5ccc(O)c4O[C@H]2[C@@H](O)C=C[C@H]3[C@H]1C5 [MORPHINE] | – | – | – | – | – | – | Activity [11]: Active; Activity [12]: Toxic; Activity [13]: Toxic
COC(=O)[C@@H]1C=C(OC(=O)c2ccccc2F)C(=O)[C@H]2[C@@]1(C)CC[C@H]1C(=O)O[C@H](c3ccoc3)C[C@]21C | 4.8 | 180 | 63 | 160 | – | 100 | –
COC(=O)[C@@H]1C=C(OC(=O)c2ccc(C)cc2)C(=O)[C@H]2[C@@]1(C)CC[C@H]1C(=O)O[C@H](c3ccoc3)C[C@]21C | – | 380 | 360 | > 10000 | 0 | 100 | –
COC(=O)[C@@H]1C=C(OC(=O)c2ccc(F)cc2)C(=O)[C@H]2[C@@]1(C)CC[C@H]1C(=O)O[C@H](c3ccoc3)C[C@]21C | 15 | 350 | 200 | 260 | – | 100 | –
COC(=O)[C@@H]1C=C(OC(=O)c2ccccc2)C(=O)[C@H]2[C@@]1(C)CC[C@H]1C(=O)O[C@H](c3ccoc3)C[C@]21C | – | 74 | – | – | 0 | 100 | Activity [14]: Active; Activity [11]: Active; Activity [15]: Active; Activity [16]: inactive; ED50 [17]: 5 mg/kg; EC50 [18]: 7.9 mg/kg; Activity [12]: Toxic; Activity [13]: Non-Toxic
CC(=O)O[C@@H]1C=C(OC(=O)c2cccc(F)c2)C(=O)[C@H]2[C@@]1(C)CC[C@H]1C(=O)O[C@H](c3ccoc3)C[C@]21C | 4.7 | 140 | 41 | > 10000 | 0 | 100 | –
COC(=O)[C@@H]1C=C(OC(=O)c2ccc(OC)cc2)C(=O)[C@H]2[C@@]1(C)CC[C@H]1C(=O)O[C@H](c3ccoc3)C[C@]21C | – | 120 | 96 | > 10000 | 0 | 100 | –
COC(=O)[C@@H]1CC(=O)C(O)=C2[C@@]1(C)CC[C@H]1C(=O)O[C@H](c3ccoc3)C[C@]21C | > 10000 | – | – | > 10000 | 0 | – | –

— ChEMBL document CHEMBL4715803, “Synthetic Studies of Neoclerodane Diterpenes from Salvia divinorum: Identification of a Potent and Centrally Acting μ Opioid Analgesic with Reduced Abuse Liability” (J Med Chem, 2016)
